M1 ag – M1 muscarinic receptor agonism; CHO-M1 cells, Fluo-4 calcium fluorescence, agonist mode; stronger effect = higher value; AID 626; 3% of 64,000 active; B-score at 10 µM;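 active = fluorescence rise, raw or as B-score row- and column-corrected plate score, outside the 99.7% band of its plate's samples, either direction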
DAT uptake mod – modulates human dopamine transporter uptake under cocaine; 1.3% of 110,000 active; B-score at 10 µM; LLC-PK1 hDAT cells, [14C]-dopamine uptake with cocaine IC80; actives deviate in either direction; Q01959;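 active = Z score or B-score, a plate-position-corrected score, falls beyond the plate's 99.7% confidence bounds, in either direction; inactive = both scores lie inside the 99.7% bounds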;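 also: scored against the spread of the other compound wells on the same plate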
Target sequence (Q01959 whole entry, looked up): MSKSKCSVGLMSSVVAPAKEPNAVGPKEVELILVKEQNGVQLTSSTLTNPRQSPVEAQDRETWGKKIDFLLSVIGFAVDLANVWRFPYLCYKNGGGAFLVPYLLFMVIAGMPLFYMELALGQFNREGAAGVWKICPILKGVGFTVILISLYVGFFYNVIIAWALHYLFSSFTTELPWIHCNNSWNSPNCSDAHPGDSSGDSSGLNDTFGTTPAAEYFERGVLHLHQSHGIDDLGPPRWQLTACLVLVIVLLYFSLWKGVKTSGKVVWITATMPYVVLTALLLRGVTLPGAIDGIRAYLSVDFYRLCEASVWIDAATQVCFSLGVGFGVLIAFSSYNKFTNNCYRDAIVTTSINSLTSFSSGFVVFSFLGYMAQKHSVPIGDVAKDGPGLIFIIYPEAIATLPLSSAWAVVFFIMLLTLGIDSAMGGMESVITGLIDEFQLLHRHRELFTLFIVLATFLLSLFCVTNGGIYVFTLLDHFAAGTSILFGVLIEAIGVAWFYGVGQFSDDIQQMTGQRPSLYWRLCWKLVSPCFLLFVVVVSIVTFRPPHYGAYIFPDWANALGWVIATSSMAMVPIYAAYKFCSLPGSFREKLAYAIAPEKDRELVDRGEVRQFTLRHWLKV
Jurkat tox 60K – cytotoxic compounds reducing Jurkat cell viability. 1.2% of 56,000 active. Jurkat E6.1 viability, ATP luminescence, 48 h. inhibition, % at 4 µM;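 active = inhibition above the mean inhibition of all tested compounds plus 3 SD, cut at about 28% in these data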
D1 mod – allosterically modulates the human D1 dopamine receptor; P21728; HEK293 D1, CRE-luciferase, dopamine EC30 potentiation; actives deviate in either direction; B-score at 10 µM; 5.9% of 58,000 active;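 active = luminescence count or its row- and column-corrected plate score outside the 99.7% band of the plate's sample wells, on either side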
HEK293 NFkB inh – lowers PMA/ionomycin-induced NF-kB signal in HEK293 cells. HEK-293 NF-kB luciferase reporter, luminescence. inhibition, % at 3 µM. 0.21% of 62,000 active;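 active = inhibition above the mean of all tested compounds plus 3 SD, cut at about 40% in these data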;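 also: 0% = stimulated DMSO wells and 100% = 10 µM reference inhibitor 5653914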
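Material: HEK-293 cells with stable firefly luciferase reporter driven by four HIV NF-kB elements / Also added: PMA plus ionomycin mix as NF-kB-activating stimulus / Compound dosing: 3 µM once, 0.30% DMSO / Times: 1 h pretreatment, 16 h stimulation, 37 °C / Signal: luminescence / Evaluation: per-plate % inhibition versus controls / Benchmarks: DMSO and 10 µM reference inhibitor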
M1 antagonist – M1 muscarinic receptor (rat) antagonism | P08482 | CHO-M1 cells, Fluo-4 calcium, ACh EC80 antagonist mode; stronger effect = lower value | B-score at 10 µM | 3.4% of 64,000 active;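 active = calcium fluorescence response, raw or row-and-column corrected B-score, differing from the plate sample mean either way at a set confidence level, mostly lower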
M1 antag conf – M1 muscarinic receptor (rat) antagonism, confirmed; 43% of 1,700 active; shares compounds with M1 antagonist; calcium response (max-min fluorescence) at 10 µM; CHO-M1 cells, Fluo-4 calcium, ACh EC80 antagonism; stronger effect = lower value;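 active = calcium response below the same-plate mean of wells given acetylcholine alone at its 80%-effect dose, minus 3 SD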;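 also: raw fluorescence intensity difference in arbitrary instrument units and not normalized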
mGluR4 antag – acts on human mGluR4 in M1 antagonist selectivity test; 0.9% of 1,700 active; fluorescence response (max-min) at 10 µM; CHO-mGluR4 calcium flux, Fluo-4 fluorescence, glutamate EC80; stronger effect = lower value; shares compounds with M1 antagonist;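 active = fluorescence response below the plate's average for near-maximal glutamate wells, less 3 SD of those wells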;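 also: raw unnormalized fluorescence span taken in the window right after glutamate addition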
Starred values were filed as active, the others as inactive. Only some compounds are listed: those with a hit (about 7.6% of all), similar ones and a draw of the others.

Screening COc1ccc(-c2nc(C#N)c(N3CCC(C(N)=O)CC3)o2)cc1OC returned DAT uptake mod -0.0058.
O=C(CN1C(=O)CSC1=O)c1ccccc1 was read as M1 ag -0.0053, DAT uptake mod 0.57, Jurkat tox 60K 1, D1 mod 0.85, HEK293 NFkB inh 0 and M1 antagonist 0.83.
COc1cc(C2Nc3ccccc3C(=O)N2c2ccccc2)ccc1O (stereo not drawn) was read as DAT uptake mod -0.024.
`Cc1c(NC(=O)c2cc3ccccc3o2)c(=O)n(-c2ccccc2)n1C` gave DAT uptake mod 0.85.
`O=C(CN1CCN(C(c2ccccc2)c2ccccc2)CC1)N1CCOCC1` gave M1 ag -0.021, DAT uptake mod -0.012, Jurkat tox 60K 4, D1 mod 0.047, HEK293 NFkB inh 7, M1 antagonist -19*, M1 antag conf 179* and mGluR4 antag 246.
Nc1nc(CN2CCOCC2)cs1 was read as M1 ag -0.013, DAT uptake mod -0.087, Jurkat tox 60K 9, D1 mod 0.87, HEK293 NFkB inh -1, M1 antagonist -0.83*, M1 antag conf 555 and mGluR4 antag 261.
`CCSc1nc2c([nH]c3ccccc32)c(=O)n1C` gave M1 ag -0.12, DAT uptake mod -1.2, Jurkat tox 60K -4, D1 mod 3.3, HEK293 NFkB inh 12, M1 antagonist -4.2*, M1 antag conf 443 and mGluR4 antag 214.
`CC1(C)CC(N2CCC(=O)N(C3CC(C)(C)NC(C)(C)C3)C2)CC(C)(C)N1` gave M1 ag -0.095, DAT uptake mod -0.2, Jurkat tox 60K -3, D1 mod 0.0012, HEK293 NFkB inh 13, M1 antagonist -3.2*, M1 antag conf 547 and mGluR4 antag 199.
For COc1ccccc1-c1c(C)nn2c(NCCN3CCCC3)cc(C)nc12 the results were M1 ag 0.062, DAT uptake mod -0.0021, Jurkat tox 60K -7, D1 mod -1.3, HEK293 NFkB inh -8, M1 antagonist -1.9*, M1 antag conf 460 and mGluR4 antag 215.
For CCOc1ccc(NC(=O)CN(Cc2ccccc2)S(C)(=O)=O)cc1 the results were DAT uptake mod 0.74.
Screening Cc1ccc(OCCSc2nnc(NC(=O)c3ccco3)s2)cc1 returned M1 ag -0.14, DAT uptake mod -0.76, Jurkat tox 60K -1, D1 mod 0.4, HEK293 NFkB inh 6, M1 antagonist -3.6*, M1 antag conf 671 and mGluR4 antag 251.
Screening CCOc1ccc(CNc2ccc3c(c2)nc(C)n3C)cc1 returned M1 ag -1.2, DAT uptake mod 0.54, Jurkat tox 60K 5, HEK293 NFkB inh -1, M1 antagonist -6*, M1 antag conf 448* and mGluR4 antag 262.
`O=C1OC(c2cccs2)=N/C1=C\c1ccc(-c2cccc(Cl)c2)o1` gave DAT uptake mod -0.065.
`O=C(O)CCn1c(C2CCCCC2)nc2ccccc21` gave M1 ag -0.25, DAT uptake mod 0.072, Jurkat tox 60K 4, D1 mod 0.36, HEK293 NFkB inh 21 and M1 antagonist 0.054.
Cc1cc(N2CCCC2=O)cc(C)c1CN1C(=O)c2ccccc2C1=O was read as M1 ag -1.5, DAT uptake mod 0.21, Jurkat tox 60K 1, D1 mod -0.45, HEK293 NFkB inh 13 and M1 antagonist -0.034.
CS(=O)(=O)N1CCN(C(=O)C2c3ccccc3Oc3ccccc32)CC1 was read as M1 ag -0.28, DAT uptake mod 0.026, Jurkat tox 60K 3, D1 mod 0.0074, HEK293 NFkB inh 22, M1 antagonist -2.2*, M1 antag conf 365* and mGluR4 antag 200.
Cn1c(N)c(C(=O)COC(=O)C2(c3cccc(F)c3)CCCC2)c(=O)n(C)c1=O was read as M1 ag -0.45, DAT uptake mod 0.24, Jurkat tox 60K -3, D1 mod -1.1, HEK293 NFkB inh 18, M1 antagonist -2.8*, M1 antag conf 630 and mGluR4 antag 208.
`N#Cc1c(/N=C/c2ccco2)oc(-c2ccccc2)c1-c1ccccc1` gave M1 ag 1.2, Jurkat tox 60K 4, D1 mod 0.75, HEK293 NFkB inh 10 and M1 antagonist -0.052.
Screening CCOC(=O)C1=C(C)OC(N)=C(C#N)C1c1cc2c(cc1Br)OCO2 (stereo not drawn) returned M1 ag -0.73, DAT uptake mod -0.74, Jurkat tox 60K -1, D1 mod -0.38, HEK293 NFkB inh 24, M1 antagonist -1.9*, M1 antag conf 417* and mGluR4 antag 208.
Screening O=C1CSC(c2cn(-c3ccccc3)nc2-c2ccccc2)N1Cc1ccco1 (stereo not drawn) returned M1 ag -0.032, DAT uptake mod -0.049, Jurkat tox 60K -4, D1 mod 1.2, HEK293 NFkB inh 3 and M1 antagonist -0.3.
CC(C)(C)c1ccc(C2=CC(c3ccccc3F)n3ncnc3N2)cc1 (stereo not drawn) was read as DAT uptake mod 0.16.
CCOc1ccc(NC(=O)c2cccc(-n3cnnn3)c2)cc1 was read as M1 ag -0.68, DAT uptake mod -0.012, D1 mod 0.093, HEK293 NFkB inh 4 and M1 antagonist 0.042.
For CC1CCCN(CC(=O)Nc2ccc(S(=O)(=O)N3CCCCCC3)cc2)C1 (stereo not drawn) the results were M1 ag 1.1, DAT uptake mod 1.2, Jurkat tox 60K 6, D1 mod -0.0089, HEK293 NFkB inh 7, M1 antagonist -2.1*, M1 antag conf 375* and mGluR4 antag 255.
Screening CCCNS(=O)(=O)c1ccc(CCC(=O)N2CCC(C)CC2)cc1 returned M1 ag 0.04, DAT uptake mod 0.35, D1 mod 1.3, HEK293 NFkB inh 6, M1 antagonist -2*, M1 antag conf 643 and mGluR4 antag 253.
Cc1ccc(S(=O)(=O)Nc2nsc(N)n2)cc1 was read as M1 ag -0.018, DAT uptake mod -0.57, Jurkat tox 60K -3, D1 mod 0.2, HEK293 NFkB inh 15, M1 antagonist -2.9*, M1 antag conf 641 and mGluR4 antag 213.
COc1ccc(CN(C(=O)c2cnccn2)C(C(=O)Nc2ccc(F)cc2)c2ccccc2)cc1 (stereo not drawn) was read as DAT uptake mod -0.16.
Screening Cc1csc(NC(=O)C(Cc2ccccc2)n2cccc2)n1 (stereo not drawn) returned M1 ag 0.37, DAT uptake mod 0.25, Jurkat tox 60K 1, D1 mod -1.6, HEK293 NFkB inh 4 and M1 antagonist -1.2.
Screening CCN(CC)c1ccc2cc(C(N)=O)c(=O)oc2c1 returned DAT uptake mod -0.78.
For COc1ccc(C2CC(=O)c3c([nH]c(C(=O)OC(C)C)c3C)C2)cc1OC (stereo not drawn) the results were M1 ag 0.76, D1 mod -1.1, HEK293 NFkB inh 11 and M1 antagonist -0.45.

Screening data (PubChem BioAssay)
